The source of these data is ChEMBL document CHEMBL4808161, “Structure-Activity Relationship Study of Amidobenzimidazole Analogues Leading to Potent and Systemically Administrable Stimulator of Interferon Gene (STING) Agonists” (J Med Chem, 2021).

Active and inactive are the calls of the source. The rule behind the calls is not given here.

Series [1] concerns Stimulator of interferon genes protein (Homo sapiens), Q86WV6 [UNDEFINED MUTATION]. Put plainly: Activation of STING H232 in human 293-Dual hSTING-R232 cells assessed as induction of ISG signaling measured after 24 hrs. The class given is cell-based. Particulars: filed as activator, dose 0.005-10 µM. The gist of the method: (§1)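 Reporter cells (1 × 10⁵ cells/well) exposed to compound for 24 h at 37 °C in 5% CO₂. Secreted luciferase ISG reporter in 20 μL supernatant read by luminescence with QUANTI-Luc reagent. Activity expressed as fold change versus control.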
Chain of Stimulator of interferon genes protein (Homo sapiens), Q86WV6 [UNDEFINED MUTATION] (Q86WV6 whole entry, looked up, change not shown): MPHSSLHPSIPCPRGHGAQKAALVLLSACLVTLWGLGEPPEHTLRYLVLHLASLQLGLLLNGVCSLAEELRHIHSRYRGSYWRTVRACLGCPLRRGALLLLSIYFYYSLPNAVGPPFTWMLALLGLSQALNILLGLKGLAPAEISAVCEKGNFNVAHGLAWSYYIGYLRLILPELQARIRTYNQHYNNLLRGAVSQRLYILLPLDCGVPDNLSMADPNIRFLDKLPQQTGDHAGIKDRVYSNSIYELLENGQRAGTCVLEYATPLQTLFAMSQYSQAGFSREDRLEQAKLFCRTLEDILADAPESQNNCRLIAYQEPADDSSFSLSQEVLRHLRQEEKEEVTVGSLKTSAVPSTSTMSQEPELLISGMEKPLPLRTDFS

Series [2] relates to 4T1. The series can be described thus: Antitumor activity against mouse 4T1 cells and CT26 cells co-inoculated in orthotopic BALB/c mouse assessed as supression of tumor growth at 10 mg/kg, iv administered on day 1,4 and 7 post inoculation. The class given is functional, organism-based. Particulars: time 7.0 day, in the assay text read “4T1 cells inoculated” for “4T1 cells and CT26 cells co-inoculated”. The gist of the method: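 BALB/c mice bearing orthotopic 4T1 tumors (5 × 10⁵ cells in the breast fat pad; n = 5) dosed iv at 10 mg/kg on days 1, 4 and 7 once tumors reached about 50–100 mm³. Tumor volume calculated as (a × b²)/2 and, with body weight, measured twice weekly.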

For series [3], the species on record is Homo sapiens. The series can be described thus: Binding affinity to human STING 293Q mutant assessed as thermal stability by measuring melting temperature […] differential scanning fluorimetry (reference value: 46.25 degreeC). Particulars: filed as activator. The gist of the method: (§2)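 Thermal shift by DSF: 5 μM STING protein, 50 μM compound and 10× SYPRO Orange in 10 mM HEPES pH 7.5, 150 mM NaCl. Samples heated from 30 to 80 °C at 0.5 °C/min. Tm taken as the temperature of median fluorescence between onset and maximum; n = 3.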
For orientation: DSF heats the sample and reads unfolding from a dye or from intrinsic fluorescence.

The test system of series [4] is CT26. Put plainly: Antitumor activity against mouse CT26 cells inoculated in BALB/c mouse assessed as inhibition of tumor growth at 500 ug, IT(Intratumoral) administered on day 1,4 and 7 post inoculation. It counts as functional. The following applies: dose 500.0 µg, time 7.0 day. The gist of the method:
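BALB/c mice with subcutaneous CT26 tumors (5 × 10⁵ cells, right armpit; n = 6) given 500 μg intratumorally on days 1, 4 and 7 at about 50–100 mm³. Tumor volume ((a × b²)/2) and body weight measured twice weekly.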

Series [5] has as its system RAW-Lucia ISG-KO-STING. Put plainly: Effect on ISG expression in mouse RAW-Lucia ISG-KO-STING cells at 0.005 to 10 uM measured after 24 hrs. The following applies: dose 0.005-10 µM. It counts as functional, cell-based. The method, boiled down:
as §1

For series [6], the system named is Stimulator of interferon genes protein (Homo sapiens), Q86WV6 [UNDEFINED MUTATION]. Put plainly: Binding affinity to human STING R232 mutant assessed as thermal stability by measuring melting temperature […] differential scanning fluorimetry (reference value: 38.75 degreeC). Particulars: filed as activator. The gist of the method:
as §2

The species entered for series [7] is Homo sapiens. Put plainly: Binding affinity to human STING H232 mutant assessed as thermal stability by measuring melting temperature […] differential scanning fluorimetry (reference value: 39.5 degreeC). Particulars: filed as activator. The gist of the method: as §2
For series [8], the target named is T1, Stimulator of interferon genes protein (Homo sapiens, UniProt Q86WV6). The series can be described thus: Activation of STING in human THP1-Dual cells assessed as increase in IP-10 secretion at 0.01 to 10 uM measured after 24 hrs by ELISA. It counts as cell-based. The following applies: filed as activator, dose 0.01-10 µM. The gist of the method:
(§3)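 THP1-Dual cells seeded at 10⁵ cells/well and treated for 24 h. Human IP-10 and IFN-β in supernatant quantified by ELISA kits. Concentration (pg/mL) derived from a standard curve.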
For orientation: In an ELISA, binding on a coated surface is turned into a signal by an enzyme label.

For series [9], the target named is T1, Stimulator of interferon genes protein. Put plainly: Activation of STING in human THP1-Dual cells assessed as increase in IFNbeta secretion at 10 uM measured after 24 hrs by ELISA. The class given is cell-based. Particulars: filed as activator. The gist of the method:
as §3

Series [10] shares this target. The series can be described thus: Activation of STING in human THP1-Dual cells assessed as increase in TBK1/IRF3 phosphorylation measured after 4 hrs by Western blot analysis. Particulars: filed as activator, dose 3.3-30 µM. The class given is cell-based. The gist of the method:
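THP1-Dual cells (8 × 10⁵/well) treated at 3.3, 10 and 30 μM for 4 h, then lysed in SDS sample buffer and boiled. Lysates run on 10% SDS-PAGE and transferred to nitrocellulose. Blots probed for TBK1, phospho-TBK1 Ser172, IRF3, phospho-IRF3 Ser396 and GAPDH, with HRP secondaries and ECL detection.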
(Immunoblotting shows a protein as a band on a membrane.)

Series [11] has the same target. The series can be described thus: Activation of human STING (139 to 379 residues) expressed in THP1-Blue ISG cells at 10 uM incubated for 24 hrs by quanti-blue SEAP reporter gene assay relative to control. It counts as cell-based. Particulars: filed as activator. The method, boiled down:
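THP1-Blue-ISG cells (1 × 10⁵/well) treated for 24 h; single-concentration screen at 10 μM. SEAP ISG reporter in 20 μL supernatant read with QUANTI-Blue at 650 nm. Activation given as fold over control, averaging at least two experiments.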

Series [12] has the same target. The series can be described thus: Activation of STING in human THP1-Dual cells assessed as induction of NF-KB signaling measured after 24 hrs by Quanti-Blue reagent based assay. The class given is cell-based. The following applies: filed as activator, dose 0.005-10 µM. The gist of the method: (§4)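 THP1-Dual cells (1 × 10⁵/well) treated for 24 h. Supernatant (20 μL) incubated 1 h at 37 °C with QUANTI-Blue, then absorbance read at 650 nm. Fold change calculated relative to vehicle control.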

Series [13] has as its system 293-Dual hSTING-H232. The series can be described thus: Activation of STING H232 in human 293-Dual hSTING-H232 cells assessed as induction of ISG signaling measured after 24 hrs. The class given is cell-based. The following applies: filed as activator, dose 0.005-10 µM. The method, boiled down: as §1
In series [14] the test system is Stimulator of interferon genes protein (Homo sapiens), Q86WV6 [R71H,G230A,R293Q]. Put plainly: Binding affinity to human STING HAQ mutant assessed as thermal stability by measuring melting temperature […] differential scanning fluorimetry (reference value: 37.25 degreeC). The following applies: filed as activator. The method, boiled down: as §2
Chain of Stimulator of interferon genes protein (Homo sapiens), Q86WV6 [R71H,G230A,R293Q] (Q86WV6 whole entry R71H/G230A/R293Q): as the sequence (Q86WV6 whole entry, looked up, change not shown) above, with R71H, G230A, R293Q counted along it
Series [15] concerns the target T2, Stimulator of interferon genes protein (Mus musculus) (UniProt Q3TBT3).
T2 sequence (whole entry): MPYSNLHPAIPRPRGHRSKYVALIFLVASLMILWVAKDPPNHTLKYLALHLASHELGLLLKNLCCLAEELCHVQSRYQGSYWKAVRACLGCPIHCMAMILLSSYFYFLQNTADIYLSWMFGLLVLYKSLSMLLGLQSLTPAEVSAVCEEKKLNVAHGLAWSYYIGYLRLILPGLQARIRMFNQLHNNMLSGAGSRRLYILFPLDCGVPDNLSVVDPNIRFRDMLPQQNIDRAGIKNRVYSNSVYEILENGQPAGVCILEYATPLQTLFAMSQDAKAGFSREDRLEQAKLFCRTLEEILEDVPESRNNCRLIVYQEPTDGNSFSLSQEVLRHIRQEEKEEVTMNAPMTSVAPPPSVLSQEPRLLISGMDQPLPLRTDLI
The series can be described thus: Activation of mouse STING expressed in RAW-Lucia ISG cells at 50 uM incubated for 24 hrs by QUANTI-Luc luciferase reporter gene assay relative to control. The following applies: filed as activator.

Series [16] concerns THP1-Dual KO-STING. The series can be described thus: Effect on ISG expression in human THP1-Dual KO-STING cells at 10 uM measured after 24 hrs. The class given is functional, cell-based. The method, boiled down:
as §1

The species entered for series [17] is Mus musculus. The series can be described thus: Binding affinity to mouse STING mR231 mutant assessed as thermal stability by measuring melting temperature […] differential scanning fluorimetry (reference value: 42 degreeC). Particulars: filed as activator. The gist of the method: as §2
Series [18] concerns the target T1, Stimulator of interferon genes protein. The series can be described thus: Activation of STING in human THP1-Dual cells assessed as induction of ISG signaling measured after 24 hrs by Quanti-Blue reagent based assay. The class given is cell-based. The following applies: filed as activator, dose 0.005-10 µM. The gist of the method: as §4
Series [19] can be described thus: Toxicity in orthotopic BALB/c mouse co-inoculated with mouse 4T1 […] cells assessed as drug tolerance at 10 mg/kg, iv administered on day 1,4 and 7 post inoculation. It counts as organism-based. Particulars: in vivo, 168 h, time 7 day. The method, boiled down:
(§5)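 BALB/c mice received 5 × 10⁵ 4T1 cells into the breast fat pad (orthotopic), with n = 5. Dosing began when tumours reached about 50−100 mm³: 10 mg/kg iv on days 1, 4 and 7, against a vehicle group. Body weight and tumour volume were recorded twice weekly, with tolerance and survival followed after each injection.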

A short description of series [20]: Observed MRT infinity in rat at 1 mg/kg, iv. It counts as ADME, organism-based. Particulars: in vivo.
Series [21] in a line: Observed volume of distribution at steady state in rat at 1 mg/kg, iv. It counts as ADME, organism-based. The following applies: in vivo, read-out: Vdss.
The nature of series [22]: Toxicity in orthotopic BALB/c mouse co-inoculated with mouse 4T1 […] cells assessed as weight loss at 10 mg/kg, iv administered on day 1,4 and 7 post inoculation. The following applies: in vivo, 168 h, time 7 day. The class given is organism-based. The method, boiled down: as §5
Series [23] concerns the target T1, Stimulator of interferon genes protein. The series can be described thus: Binding affinity to 6His-tagged human STING measured after 3 hrs by HTRF assay.
Series [24] is described as follows: Observed AUCinfinity in rat at 1 mg/kg, iv. It counts as ADME, organism-based. More on the design: time infinity, route intravenous, dose 1 mg/kg. Particulars: in vivo.
The nature of series [25]: AUClast in rat at 1 mg/kg, iv. More on the design: time 0 - last, route intravenous, dose 1 mg/kg. The following applies: in vivo. It counts as ADME, organism-based.
For series [26], the target named is T3, Stimulator of interferon genes protein (Mus musculus, UniProt Q3TBT3).
T3 sequence (Q3TBT3 whole entry): T2 sequence (whole entry)
Put plainly: Activation of mouse STING expressed in RAW-Lucia ISG cells incubated for 24 hrs by secreted luciferase reporter gene assay.

The nature of series [27]: Half life in rat at 1 mg/kg, iv. It counts as ADME, organism-based. Particulars: in vivo.
Series [28] is described as follows: Observed clearance in rat at 1 mg/kg, iv. The class given is ADME, organism-based. The following applies: in vivo.
The target in series [29] is T1, Stimulator of interferon genes protein. The series can be described thus: Activation of human STING expressed in THP1-Dual cells incubated for 24 hrs by secreted luciferase reporter gene assay.
Series [30] deals with CT26. The series can be described thus: Antitumor activity against mouse CT26 cells inoculated in BALB/c mouse assessed as inhibition of tumor growth IT(Intratumoral) administered on day 1,4 and 7 post inoculation. The following applies: time 7.0 day.

T1 sequence (Q86WV6 whole entry): as the sequence (Q86WV6 whole entry, looked up, change not shown) above

For `CCn1nc(C)cc1C(=O)/N=c1\[nH]c2cc(-c3ncn[nH]3)cc(OC)c2n1C/C=C/Cn1/c(=N/C(=O)c2cc(C)nn2CC)[nH]c2cc(C(N)=O)cc(OCCCN3CCOCC3)c21` [listing 1 of 2 here], the Activity entry in [1], in series [10], in series [12], in [13] and in series [18] was “Dose-Dependent Effect” in each case. Besides, the inhibition entry in series [2] and in series [4] was “Active” in each case. Besides, the Tm was 46.8 °C in series [3]; 45.5 °C in series [6]; 46.8 °C in [7]; 45.8 °C in series [14]; 52.8 °C in [17]. Further, the outcome in series [5] and in [16] was inactive. For the same compound, the outcome in series [8] and in [9] was Active. The fold change (FC) was 19.2 in series [11] and 3.2 in [15].
In the case of `CCn1nc(C)cc1C(=O)/N=c1\[nH]c2cc(-c3ncn[nH]3)cc(OC)c2n1C/C=C/Cn1/c(=N/C(=O)c2cc(C)nn2CC)[nH]c2cc(C(N)=O)cc(OCCCN3CCOCC3)c21` [listing 2 of 2 here], the figures for the Activity entry in series [19] and in series [22] were “Non-Toxic” and “Toxic”, respectively. This compound showed a mean residence time MRT inf in [20] of 30.2 min. The Vd in series [21] was determined as 0.722 L/kg. Moreover, the EC50 in series [23] stood at 6.2 nM; in [26], 39500 nM; in [29], 240 nM. In series [24], the total exposure AUC(0-inf) worked out at 705 ng·h/mL. Further, in series [25], the AUC(0-t) turned out to be 678 ng·h/mL. The compound further gave a half-life in series [27] of 41.8 min. Also, the clearance in [28] was determined as 23.9 mL/min/kg.
Regarding `Cc1ccc2c(=O)c3cccc(CC(=O)O)c3oc2c1C`, the inhibition entry in series [30] was “Active”.

A word on the MRT inf: it is the average time that molecules of a dose stay in the body. The term EC50 denotes the concentration at which the effect is half-maximal. A higher EC50 goes with lower potency in that assay. For orientation: AUC(0-inf) means the area under the concentration-time curve extrapolated to infinity. The low end stands for less exposure, the high end for more exposure. A word on the AUC(0-t): it is exposure summed from dosing to a finite time, without extrapolation to infinity. Low values mean low exposure, high ones high exposure. A word on the half-life: it is how long it takes for the measured level to halve. A word on the clearance: it is the volume of plasma or blood freed of the substance per unit of time. A higher clearance goes with a high capacity for elimination.
